# Lung fibro prol: blocks proliferation of human lung fibroblasts | viability, % at 10 µM | 85,000 compounds, 1.1% hits | AID 719 | LL 47 human lung fibroblast viability, ATP luminescence; hits give low values;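 active means viability at or below 50% in the single dose screen; inactive means viability above 50%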;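 further: compound exposure lasted 72 h before the ATP readout; 100% = median luminescence of untreated cell-only wells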
#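 Times – overnight cell rest, 72 h compound treatment at 37 °C · Test system – human lung fibroblast line LL 47, low passage · Amount – 1,150 cells in each well · Controls – cell-only wells, no compound · Doses – 0.1% DMSO in all compound wells · Measured by – CellTiter-Glo luminescence · Buffer or medium – IMEM plus 15% FBS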
# HCT116 PTEN-null: suppresses growth of cells with PTEN deletion. HCT116 PTEN-null viability, CellTiter-Glo, 60 h; hits give low values. viability, % at 10 µM. 140,000 compounds, 1.2% hits;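 active means viability at or below a set limit, 4 SD under the median of all tested compounds, cut at about 3.7% in these data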;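 further: PTEN knockout HCT116 line with beta catenin targeted HCT116 as companion control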
# HUVEC inhibit: human endothelial cell proliferation inhibition | HUVEC proliferation, CellTiter-Glo luminescence, 72 h; hits give low values | viability, % at 10 µM (by protocol) | 86,000 compounds, 1.1% hits | AID 648;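 active means viability at or below 30%; inactive means viability above 30%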;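 further: 100% = median luminescence of DMSO-only cell control wells on each plate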
# HCT116 bCat-KO: beta-catenin-lacking colon tumor cell growth suppression; HCT116 beta-catenin knockout viability, CellTiter-Glo, 60 h; hits give low values; viability, % at 10 µM; 140,000 compounds, 1.5% hits;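 active means viability at or under a set limit, the compound median less 4 SD, cut at about 6% in these data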;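 further: 0% = Hyamine 1622 control at 20 µM and 100% = untreated cell control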
# H69AR inhibit: blocks growth of human H69AR lung tumor cells. H69AR lung tumor viability, ATP luminescence, 72 h; hits give low values. viability, % at 10 µM. 85,000 compounds, 6% hits;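 active means viability at or below 40%; inactive means viability above 40%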;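 further: multidrug resistant small cell line overexpressing MRP-1 efflux transporter; 100% = mean luminescence of untreated control wells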
# * marks the source's active call; other numbers are inactive results; · = no result shown. Many of the other results were omitted from the sample, so hits are more common in it than they were.
SMILES,Lung fibro prol,HCT116 PTEN-null,HUVEC inhibit,HCT116 bCat-KO,H69AR inhibit
CN(C)c1ccc(C(=O)c2ccccc2)cc1,102.3,87.0,98.7,89.3,97.3
Cc1cccc(C)c1OCC(=O)Nc1oc(-c2ccccc2)c(-c2ccccc2)c1C#N,96.3,·,67.7,·,26.9*
Cc1ccc(Nc2nc(N)nc(CN3CCN(C(=O)c4ccco4)CC3)n2)cc1Cl,101.7,99.3,85.0,88.9,69.1
O=C(CSc1nc(-c2ccco2)cc(C(F)(F)F)n1)Nc1ccc2c(c1)CCC2,60.3,43.1,57.8,50.2,21.4*
COc1ccc(-c2cc(-c3cccs3)c(C#N)c(SCC(=O)NCc3ccccc3)n2)cc1,94.4,41.6,65.7,42.7,34.6*
O=C(CCCCn1c(=O)c2ccccc2n(Cc2ccc(F)cc2Cl)c1=O)NCc1ccco1,88.1,64.7,64.0,61.1,24.3*
Cc1cc(C)nc(-n2nc(C)cc2NC(=O)CNCc2ccccc2)n1,95.0,89.5,89.1,91.0,47.9
O=C(NC(=S)N1CCc2ccccc21)c1ccccc1Br,·,101.0,·,91.2,·
COc1ccc(/C(N)=N/OC(=O)c2ccc(C)c([N+](=O)[O-])c2)cc1OC,96.0,106.7,84.3,98.7,24.2*
COc1ccccc1-n1nc(C(=O)Nc2ccc3c(c2)OCO3)c2ccccc2c1=O,85.5,81.0,74.2,80.7,42.4
CCOc1ccc(-c2n[nH]c(C)c2-c2ccccc2OC)c(O)c1,84.6,25.1,58.1,28.5,6.7*
CCCN(CCC)C1=N/C(=C\c2ccco2)C(=O)N1c1ccccc1,·,82.5,·,82.2,·
O=C(Nc1cccc(S(=O)(=O)Nc2ccccc2Cl)c1)c1ccc(N2CCCC2)c([N+](=O)[O-])c1,·,89.8,·,95.4,·
Cc1ccnc(NS(=O)(=O)c2ccc(NC(=O)c3c(-c4ccccc4Cl)noc3C)cc2)n1,98.0,93.2,98.5,97.4,86.2
COc1ccc(CC(=O)Nc2cccc(-c3nnc(-c4cccc(C)c4)o3)c2)cc1OC,35.0*,105.5,3.2*,111.2,41.2
CCn1c(=O)cc(SCC(=O)NCc2ccco2)c2ccccc21,88.8,37.4,60.3,23.9,38.6*
Cc1onc(-c2ccccc2Cl)c1C(=O)N1CCN(c2cccc(Cl)c2)CC1,53.9,14.7,52.0,21.8,28.3*
CCc1ccccc1NC(=O)C(CC)Sc1nc2cc3c(cc2c(=O)n1Cc1ccco1)OCO3 (stereo not drawn),84.8,101.1,46.1,102.4,6.3*
COc1ccc(C(=O)N(Cc2ccccc2)Cc2cc3cc4c(cc3[nH]c2=O)OCCO4)cc1,41.8*,95.0,28.5*,98.0,17.9*
C=CCn1c(=O)/c(=C/c2ccc(Cl)cc2)s/c1=C(/C#N)c1nnc2n1CCCCC2,82.5,45.5,67.7,48.3,22.2*
O=C(Nc1ncnc2sc3c(c12)CCCCC3)c1ccc(F)cc1,74.3,56.9,81.3,54.8,39.6*
O=C(NCCN1CCN(Cc2ccccc2Cl)CC1)Nc1ccccc1,109.0,86.1,83.7,81.2,84.7
CCOC(=O)C(C)/C(C)=N/NC(N)=S (stereo not drawn),·,109.9,·,103.4,·
COc1c(Cl)cc(Cl)cc1/C=C/C(=O)c1ccc(NC(=O)c2cccs2)cc1,·,1.8*,·,2.6*,·
CCOC(=O)c1cnc(-n2nc(C)cc2C)nc1NNc1nc(-c2ccccc2)cc(-c2ccccc2)n1,·,4.4,·,4.5*,·
SMILES,Lung fibro prol,HCT116 PTEN-null,HUVEC inhibit,HCT116 bCat-KO,H69AR inhibit
O=C(NCC1(c2ccccc2)CCCC1)c1cccc(Br)c1,·,79.8,·,79.8,·
O=C(Nc1ccc2oc(-c3ccccc3)nc2c1)c1cccs1,91.3,77.0,84.5,79.3,38.5*
CCn1cc(C(=O)NCc2ccccn2)c(=O)c2cc(F)c(N3CCN(C)CC3)cc21,101.7,91.5,100.3,85.5,72.3
Cc1ccccc1C(=O)OC1OC(=O)C(Cl)=C1N1CCOCC1 (stereo not drawn),·,90.8,·,94.7,·
CC(=O)Oc1ccc2c(C)cc(=O)[nH]c2c1,87.5,86.7,72.6,82.2,101.4
Cc1ccc(-c2nnc3ccc(SCC(=O)N4CCCc5ccccc54)nn23)cc1,·,62.5,·,67.5,·
OC(COC(c1ccc(Cl)cc1)c1ccc(Cl)cc1)CN1CCCC1 (stereo not drawn),88.3,12.9,71.4,9.3,25.2*
COc1ccc(C(=O)C(C)Oc2cccc(NC(=O)c3cccc([N+](=O)[O-])c3)c2)cc1 (stereo not drawn),·,78.0,·,85.8,·
COc1ccc2occ(C(C)=O)c2c1,95.8,100.1,90.4,94.7,85.0
C=C(C(=O)c1ccccc1)C(C)C(=C)C(=O)c1ccccc1,·,1.4*,·,2.4*,·
Cc1[nH]n(-c2ccccc2)c(=O)c1/C=N/NC(=O)c1cccc([N+](=O)[O-])c1,·,2.6*,·,2.4*,·
Cc1c(C(=O)Nc2ccc3c(c2)OCCO3)sc2nc(-c3ccccc3)cn12,84.8,21.2,51.3,14.0,37.8*
